Reference: ChEMBL document CHEMBL4052823, “Extra Sugar on Vancomycin: New Analogues for Combating Multidrug-Resistant Staphylococcus aureus and Vancomycin-Resistant Enterococci” (J Med Chem, 2018)
≈ marks a conversion by molar mass, not a printed value. Calls of active or inactive are those of the source. The rule behind the calls is not given here.

Columns and labels:
HK-2 = experiment: Cytotoxicity against human HK2 cells assessed as decrease in cell viability at 10 to 100 uM after 72 hrs by CCK8 assay; format: cell-based; conditions: hk-2, 72 h
Method in brief: (§1)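 HK-2 and HL-7702 cells were seeded at ~5000 cells/well, incubated overnight, then exposed to compound at final 10, 50 and 100 μM for 72 h. CCK-8 was added for 1.5 h at 37 °C and OD450 read. Viability was OD treated / OD untreated × 100, with triplicates.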

[1] = Volume of distribution at steady state in CD1 mouse at 5 mg/kg, iv; format: ADME, organism-based; conditions: in vivo, read-out: Vdss
Method in brief: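 Fasted male CD-1 mice (18−22 g), 5 mg/kg single dose into the tail vein, 6 per group. T1/2, AUClast, AUCINF_obs, CL_obs, MRTINF_obs and VSS_obs were calculated for each animal from its time−concentration curve.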

L02 = experiment: Cytotoxicity against human HL7702 cells assessed as decrease in cell viability at 10 to 100 uM after 72 hrs by CCK8 assay; format: cell-based; conditions: l02, 72 h; method in brief: as §1
Enterococcus faecium [2] = experiment: Potency index, ratio of oritavancin MIC90 to test compound MIC90 for glycopeptide-resistant Enterococcus faecium Efm-HS-vb01 vanB; format: functional
Enterococcus faecium [3] = experiment: Antibacterial activity against glycopeptide-resistant Enterococcus faecium Efm-HS-06188 vanA after 24 hrs by broth microdilution method; format: functional; conditions: Efm-HS-06188, 24 h
Method in brief: (§2)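 Broth microdilution in cation-adjusted Mueller-Hinton II broth. DMSO stocks were diluted in broth and twofold serially from 128 to 0.0625 μg/mL or lower. Each well was inoculated with ~10^5 CFU of exponential-phase bacteria and incubated at 37 °C for 24 h. MIC was the lowest concentration giving complete growth inhibition, read per CLSI. Growth controls contained broth plus DMSO.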

Staphylococcus aureus [4] = experiment: Antibacterial activity against healthcare-associated methicillin-resistant/vancomycin-intermediate Staphylococcus aureus Mu50 infected in BALB/c mouse assessed as decrease in liver CFU levels at 7 mg/kg, ip administered twice in 24 hrs interval measured after 5 days; format: functional, organism-based
Method in brief: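 Female BALB/c mice, 6−8 weeks old, were anesthetized with pentobarbital and infected retro-orbitally with ~3.8 × 10^8 CFU of exponential-phase Mu50, 12 per group. Treatment started 1 h post-infection: 7 mg/kg ip in sterile water, two doses 24 h apart. At day 5 mice were euthanized and liver homogenates plated on TSA for CFU counts. Groups were compared by two-tailed Mann−Whitney test.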

Staphylococcus aureus [5] = experiment: Potency index, ratio of telavancin MIC90 to test compound MIC90 for vancomycin/methicillin-susceptible Staphylococcus aureus Newman […]; format: functional
Enterococcus faecium [6] = experiment: Potency index, ratio of telavancin MIC90 to test compound MIC90 for glycopeptide-resistant Enterococcus faecium Efm-HS-vb01 vanB; format: functional
Staphylococcus aureus [7] = experiment: Antibacterial activity against methicillin-resistant Staphylococcus aureus USA300 LAC infected in BALB/c mouse assessed as mouse survival rate at 7 mg/kg, ip administered as single dose measured after 10 days relative to control; format: functional; conditions: 240 h
Method in brief: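 Female BALB/c mice, 6−8 weeks old, were anesthetized with pentobarbital and infected retro-orbitally with ~2.35 × 10^8 CFU of exponential-phase USA300 LAC, 15 per group. A single 7 mg/kg ip dose was given 1 h after infection. Deaths were recorded daily to build survival curves.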

Enterococcus faecium [8] = experiment: Antibacterial activity against glycopeptide-resistant Enterococcus faecium Efm-HS-vb01 vanB after 24 hrs by broth microdilution method; format: functional; conditions: Efm-HS-vb01, 24 h; method in brief: as §2
[9] = Clearance in CD1 mouse at 5 mg/kg, iv; format: ADME, organism-based; conditions: in vivo
Method in brief: (§3)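 Fasted male CD-1 mice (18−22 g), 5 mg/kg single dose into the tail vein, 6 per group. Blood sampled at 0.25, 0.75, 2, 4, 8 and 24 h and analysed by UPLC-MS/MS. T1/2, AUClast, AUCINF_obs, CL_obs, MRTINF_obs and VSS_obs were calculated for each animal from its time−concentration curve.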

Enterococcus faecium [10] = experiment: Antibacterial activity against glycopeptide-resistant Enterococcus faecium Efm-HS-0649 vanA after 24 hrs by broth microdilution method; format: functional; conditions: Efm-HS-0649, 24 h; method in brief: as §2
Staphylococcus aureus [11] = experiment: Antibacterial activity against healthcare-associated methicillin-resistant/vancomycin-intermediate Staphylococcus aureus Mu50 after 24 hrs by broth microdilution method; format: functional; conditions: Mu50, 24 h; method in brief: as §2
[12] = AUC (infinity) in CD1 mouse at 5 mg/kg, iv; format: ADME, organism-based; design: dose 5 mg/kg, route intravenous, time infinity; conditions: in vivo; method in brief: as §3
[13] = AUClast in CD1 mouse at 5 mg/kg, iv; format: ADME, organism-based; design: dose 5 mg/kg, route intravenous, time 0 - last; conditions: in vivo; method in brief: as §3
Enterococcus faecium [14] = experiment: Antibacterial activity against glycopeptide-resistant Enterococcus faecium Efm-HS-0847 vanM after 24 hrs by broth microdilution method; format: functional; conditions: Efm-HS-0847, 24 h; method in brief: as §2
[15] = MRT (infinity) in CD1 mouse at 5 mg/kg, iv; format: ADME, organism-based; conditions: in vivo; method in brief: as §3
Blood = experiment: Drug uptake in CD1 mouse blood at 5 mg/kg, iv; format: ADME, organism-based; conditions: in vivo; method in brief: as §3
[16] = Binding affinity to Ac2Lys-dAla-dAla at 2 mM by 1H-13C HSQC NMR method
Method in brief: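 Constant-time [13C,1H]-HSQC at 600 MHz. The compound (2 mM in D2O, pH 3.1, 25 °C) was recorded alone, then again after adding Ac2Lys-dAla-dAla to a final 10 mM under the same conditions. Spectra were overlaid.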

[17] = Half life in CD1 mouse at 5 mg/kg, iv; format: ADME, organism-based; conditions: in vivo; method in brief: as §3
Staphylococcus aureus [18] = experiment: Antibacterial activity against vancomycin/methicillin-susceptible Staphylococcus aureus Newman […] after 24 hrs by broth microdilution method; format: functional
Method in brief: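 Broth microdilution in cation-adjusted Mueller-Hinton II broth. […] Each well received ~10^5 CFU of exponential-phase bacteria and was incubated at 37 °C for 24 h. MIC was taken as the lowest concentration giving complete growth inhibition, interpreted per CLSI.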

Enterococcus faecium [19] = experiment: Antibacterial activity against glycopeptide-resistant Enterococcus faecium Efm-HS-08257 vanM after 24 hrs by broth microdilution method; format: functional; conditions: Efm-HS-08257, 24 h; method in brief: as §2

Question: Which Activity (HK-2) does the source give for `CN[C@H](CC(C)C)C(=O)N[C@H]1C(=O)N[C@@H](CC(N)=O)C(=O)N[C@H]2C(=O)N[C@H]3C(=O)N[C@H](C(=O)N[C@H](C(=O)O)c4cc(O)c(CNCCO[C@@H]5O[C@H](CO)[C@H](O)[C@H](O)[C@H]5O)c(O)c4-c4cc3ccc4O)[C@H](O)c3ccc(c(Cl)c3)Oc3cc2cc(c3O[C@@H]2O[C@H](CO)[C@@H](O)[C@H](O)[C@H]2O[C@H]2C[C@](C)(NCc3ccc(-c4ccc(C(F)(F)F)cc4)cc3)[C@H](O)[C@H](C)O2)Oc2ccc(cc2Cl)[C@H]1O` here?
Answer: Non-Toxic

Question: What about the Vd [1] of the same compound?
Answer: 1.08 L/kg

Question: And the Activity (L02)?
Answer: Non-Toxic

Question: What about the Ratio (Enterococcus faecium [2]) of the same compound?
Answer: 4

Question: And the MIC (Enterococcus faecium [3])?
Answer: 1 µg/mL (≈ 0.521 µM)

Question: And the Activity (Staphylococcus aureus [4])?
Answer: Active

Question: What about the Ratio (Staphylococcus aureus [5]) of the same compound?
Answer: 8 - 16

Question: What about the Ratio (Enterococcus faecium [6]) of the same compound?
Answer: 16

Question: What about the survival at 7 mg/kg (Staphylococcus aureus [7]) of the same compound?
Answer: 86.7%

Question: And the MIC (Enterococcus faecium [8])?
Answer: ≤ 0.06 µg/mL

Question: What about the clearance [9] of the same compound?
Answer: 4.42 mL/min/kg

Question: And the MIC (Enterococcus faecium [10])?
Answer: 2 µg/mL (≈ 1.04 µM)

Question: What about the MIC90 (Staphylococcus aureus [11]) of the same compound?
Answer: 0.25 µg/mL (≈ 0.13 µM)

Question: What about the AUC(0-inf) [12] of the same compound?
Answer: 20000 ng·h/mL

Question: And the AUC(0-t) [13]?
Answer: 16600 ng·h/mL

Question: And the MIC (Enterococcus faecium [14])?
Answer: 8 µg/mL (≈ 4.17 µM)

Question: What about the MRT inf [15] of the same compound?
Answer: 4.21 h

Question: And the Drug uptake (Blood)?
Answer: > 1 µg/mL

Question: And the Activity [16]?
Answer: Active

Question: What about the half-life [17] of the same compound?
Answer: 2.94 h

Question: And the MIC90 (Staphylococcus aureus [18])?
Answer: 0.03 µg/mL (≈ 0.0156 µM)

Question: And the MIC (Enterococcus faecium [19])?
Answer: 2 µg/mL (≈ 1.04 µM)
